ChEMBL document CHEMBL1153333, “Structure-activity relationship studies of curcumin analogues” (Bioorg Med Chem Lett, 2009)

Key:
PC-3 = assay: Antiproliferative activity against human PC3 cells after 72 hrs by MTT assay; assay type: functional, cell-based; conditions: PC-3, 72 h
LNCaP [1] = assay: Antiproliferative activity against human LNCAP cells after 72 hrs by MTT assay; assay type: functional, cell-based
MDA-MB-231 [2] = assay: Antiproliferative activity against human MDA-MB-231 cells after 72 hrs by MTT assay; assay type: functional, cell-based; conditions: MDA-MB-231, 72 h
MCF7 [3] = assay: Antiproliferative activity against human MCF7 cells after 72 hrs by MTT assay; assay type: functional, cell-based; conditions: MCF7, 72 h
LNCaP [4] = assay: Ratio of IC50 for human MCF10A cells to IC50 for human LNCAP cells
Procedure, shortened: (§1)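 Selectivity ratio is the IC50 on non-malignant MCF-10A cells divided by the IC50 on the cancer cell line.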

MDA-MB-231 [5] = assay: Ratio of IC50 for human MCF10A cells to IC50 for human MDA-MB-231 cells; procedure, shortened: as §1
[6] = Antiproliferative activity against human MCF10A cells after 72 hrs by MTT assay; assay type: cell-based; conditions: MCF-10A
Procedure, shortened: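 Spontaneously immortalized, non-malignant human mammary epithelial MCF-10A cells were exposed to compounds for 72 h. Viability was read by MTT assay, and IC50 was taken from that read-out.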

MCF7 [7] = assay: Ratio of IC50 for human MCF10A cells to IC50 for human MCF7 cells; procedure, shortened: as §1
MCF-10A = assay: Ratio of IC50 for human MCF10A cells to IC50 for human PC3 cells; procedure, shortened: as §1

With `COc1cc(/C=C/C(=O)/C=C(O)/C=C/c2ccc(OS(N)(=O)=O)c(OC)c2)ccc1OS(N)(=O)=O` the IC50 (PC-3) was 7.5 µM, the IC50 (LNCaP [1]) was 5.9 µM and the IC50 (MDA-MB-231 [2]) was 3.1 µM. For the same compound, the IC50 (MCF7 [3]) was 5.5 µM.
With `COc1ccc(/C=C/C(=O)/C=C/c2ccc(OC)c(OC)c2)cc1OC` the IC50 (PC-3) was 2.9 µM, the IC50 (LNCaP [1]) was 2.2 µM and the IC50 (MDA-MB-231 [2]) was 1.6 µM. For the same compound, the IC50 (MCF7 [3]) was 2.5 µM.
For `O=C(/C=C/c1ccc(O)cc1)CC(=O)/C=C/c1ccc(O)cc1` [BISDEMETHOXYCURCUMIN], the IC50 (PC-3) was 27.3 µM, the IC50 (LNCaP [1]) was 19.7 µM and the IC50 (MDA-MB-231 [2]) was 21.9 µM. The IC50 (MCF7 [3]) was 24.3 µM.
For `COc1ccc(/C=C/C(=O)/C=C(O)/C=C/c2ccc(OC)c(O)c2)cc1O`, the IC50 (PC-3) was greater than 40 µM, the IC50 (LNCaP [1]) was greater than 40 µM and the IC50 (MDA-MB-231 [2]) was greater than 40 µM. For the same compound, the IC50 (MCF7 [3]) was greater than 40 µM.
In the case of `COc1cc(/C=C/c2cc(/C=C/c3ccc(O)c(OC)c3)[nH]n2)ccc1O` [CURCUMIN PYRAZOLE], the IC50 (PC-3) is reported as 5.6 µM, the “Ratio IC50” value (LNCaP [4]) is reported as “>=5” and the IC50 (LNCaP [1]) is reported as 3.4 µM. For the same compound, the “Ratio IC50” value (MDA-MB-231 [5]) was “>=5”, the IC50 (MDA-MB-231 [2]) was 6.6 µM and the IC50 [6] was greater than 50 µM. For the same compound, the “Ratio IC50” value (MCF7 [7]) was “>=5”, the “Ratio IC50” value (MCF-10A) was “>=5” and the IC50 (MCF7 [3]) was 5.9 µM.
In the case of `O=C(/C=C/c1ccc(O)cc1)/C=C/c1ccc(O)cc1`, the IC50 (PC-3) is reported as 9.5 µM, the IC50 (LNCaP [1]) is reported as 5.8 µM and the IC50 (MDA-MB-231 [2]) is reported as 3.9 µM. The IC50 (MCF7 [3]) was 6.9 µM.
Work on `COc1cc(/C=C/C(=O)/C=C/c2cc(OC)c(OS(N)(=O)=O)c(OC)c2)cc(OC)c1OS(N)(=O)=O` yielded an IC50 (PC-3) of 2.4 µM, an IC50 (LNCaP [1]) of 1.9 µM and an IC50 (MDA-MB-231 [2]) of 0.6 µM. It also gave an IC50 (MCF7 [3]) of 1.5 µM.
`COc1cc(/C=C/C(=O)/C=C/c2ccc(O)c(OC)c2)ccc1O` gave an IC50 (PC-3) of 3.9 µM, an IC50 (LNCaP [1]) of 2.7 µM and an IC50 (MDA-MB-231 [2]) of 2.8 µM. It also gave an IC50 (MCF7 [3]) of 2.4 µM.
For `COc1cc(/C=C/C(O)=C/C(=O)/C=C/c2ccc(OS(N)(=O)=O)c(OC)c2)ccc1O`, the IC50 (PC-3) was 19.3 µM, the IC50 (LNCaP [1]) was 20 µM and the IC50 (MDA-MB-231 [2]) was 14.3 µM. For the same compound, the IC50 (MCF7 [3]) was 15.1 µM.
With `CC(=O)Oc1ccc(/C=C/C(=O)/C=C(O)/C=C/c2ccc(OC(C)=O)c(OC(C)=O)c2)cc1OC(C)=O` the IC50 (PC-3) was 12.9 µM, the IC50 (LNCaP [1]) was 20.2 µM and the IC50 (MDA-MB-231 [2]) was 12.3 µM. The IC50 (MCF7 [3]) was 17.8 µM.
Compound `COc1cc(/C=C/C(=O)/C=C/c2cc(OC)c(O)c(OC)c2)cc(OC)c1O` has an IC50 (PC-3) of 3.6 µM, an IC50 (LNCaP [1]) of 2.5 µM and an IC50 (MDA-MB-231 [2]) of 2.7 µM. The IC50 (MCF7 [3]) was 1.7 µM.
For `COc1cc(OC)c(/C=C/C(=O)/C=C/c2c(OC)cc(OC)cc2OC)c(OC)c1`, the IC50 (PC-3) was 2.1 µM, the “Ratio IC50” value (LNCaP [4]) was 25 and the IC50 (LNCaP [1]) was 0.5 µM. For the same compound, the “Ratio IC50” value (MDA-MB-231 [5]) was 25, the IC50 (MDA-MB-231 [2]) was 0.6 µM and the IC50 [6] was greater than 50 µM. For the same compound, the “Ratio IC50” value (MCF7 [7]) was 25, the “Ratio IC50” value (MCF-10A) was 25 and the IC50 (MCF7 [3]) was 0.4 µM.
For `COc1cc(/C=C/C(=O)/C=C/c2ccc(OS(N)(=O)=O)c(OC)c2)ccc1OS(N)(=O)=O`, the IC50 (PC-3) was 6.1 µM, the IC50 (LNCaP [1]) was 2.4 µM and the IC50 (MDA-MB-231 [2]) was 1.7 µM. It also gave an IC50 (MCF7 [3]) of 6.6 µM.
Compound `COc1cc(/C=C/C(O)=C/C(=O)/C=C/c2ccc(OC)c(OC)c2)ccc1O` [METHYLCURCUMIN] has an IC50 (PC-3) of 20.9 µM, an IC50 (LNCaP [1]) of 6.8 µM and an IC50 (MDA-MB-231 [2]) of 7.2 µM. The IC50 (MCF7 [3]) was 15.4 µM.
In the case of `NS(=O)(=O)Oc1ccc(/C=C/C(=O)/C=C/c2ccc(OS(N)(=O)=O)cc2)cc1`, the IC50 (PC-3) is reported as 5.1 µM, the IC50 (LNCaP [1]) is reported as 5.1 µM and the IC50 (MDA-MB-231 [2]) is reported as 4.2 µM. The IC50 (MCF7 [3]) was 3.5 µM.
With `COc1ccc(/C=C/C(=O)/C=C(O)/C=C/c2ccc(OC)c(OS(N)(=O)=O)c2)cc1OS(N)(=O)=O` the IC50 (PC-3) was 7.4 µM, the IC50 (LNCaP [1]) was 7.7 µM and the IC50 (MDA-MB-231 [2]) was 6.5 µM. The IC50 (MCF7 [3]) was 5.5 µM.
In the case of `COc1cc(OC)c(OC)cc1/C=C/C(=O)/C=C/c1cc(OC)c(OC)cc1OC`, the IC50 (PC-3) is reported as 4.6 µM, the “Ratio IC50” value (LNCaP [4]) is reported as “>=5” and the IC50 (LNCaP [1]) is reported as 1.7 µM. For the same compound, the “Ratio IC50” value (MDA-MB-231 [5]) was “>=5”, the IC50 (MDA-MB-231 [2]) was 2.4 µM and the IC50 [6] was greater than 50 µM. The “Ratio IC50” value (MCF7 [7]) was “>=5”, the “Ratio IC50” value (MCF-10A) was “>=5” and the IC50 (MCF7 [3]) was 2.4 µM.
`COc1cc(/C=C/C(=O)CC(=O)/C=C/c2ccc(O)c(OC)c2)ccc1O` [CURCUMIN] gave an IC50 (PC-3) of 19.8 µM, an IC50 (LNCaP [1]) of 19.6 µM and an IC50 (MDA-MB-231 [2]) of 25.6 µM. For the same compound, the IC50 [6] was 30.1 µM and the IC50 (MCF7 [3]) was 21.5 µM.
For `COc1cc(/C=C/C(=O)/C=C/c2cc(OC)cc(OC)c2)cc(OC)c1`, the IC50 (PC-3) was 2.5 µM, the “Ratio IC50” value (LNCaP [4]) was “>=5” and the IC50 (LNCaP [1]) was 2.1 µM. For the same compound, the “Ratio IC50” value (MDA-MB-231 [5]) was “>=5”, the IC50 (MDA-MB-231 [2]) was 1.5 µM and the IC50 [6] was greater than 50 µM. For the same compound, the “Ratio IC50” value (MCF7 [7]) was “>=5”, the “Ratio IC50” value (MCF-10A) was “>=5” and the IC50 (MCF7 [3]) was 2.7 µM.
With `COc1ccc(/C=C/C(=O)/C=C(O)/C=C/c2ccc(OC)c(OC)c2)cc1OC` [DIMETHYLCURCUMIN] the IC50 (PC-3) was 5.9 µM, the IC50 (LNCaP [1]) was 3.9 µM and the IC50 (MDA-MB-231 [2]) was 4.9 µM. For the same compound, the IC50 [6] was 31.5 µM and the IC50 (MCF7 [3]) was 5.4 µM.
`COc1cccc(/C=C/C(=O)/C=C(O)/C=C/c2cccc(OC)c2)c1` gave an IC50 (PC-3) of 40 µM, an IC50 (LNCaP [1]) of 34.7 µM and an IC50 (MDA-MB-231 [2]) of 31.9 µM. It also gave an IC50 (MCF7 [3]) of 25.9 µM.
Compound `COc1cc(/C=C/c2cc(/C=C/c3ccc(O)c(OC)c3)n(C)n2)ccc1O` has an IC50 (PC-3) of 16.2 µM, an IC50 (LNCaP [1]) of 12.1 µM and an IC50 (MDA-MB-231 [2]) of 20.4 µM. The IC50 (MCF7 [3]) was 15.8 µM.
With `COc1ccc(/C=C/C(=O)/C=C/c2ccc(OC)c(O)c2)cc1O` the IC50 (PC-3) was 5.9 µM, the IC50 (LNCaP [1]) was 2.6 µM and the IC50 (MDA-MB-231 [2]) was 3.1 µM. It also gave an IC50 (MCF7 [3]) of 2.9 µM.
`COc1cc(/C=C/C(=O)/C=C(O)/C=C/c2cc(OC)c(OS(N)(=O)=O)c(OC)c2)cc(OC)c1OS(N)(=O)=O` gave an IC50 (PC-3) of 13.1 µM, an IC50 (LNCaP [1]) of 10.4 µM and an IC50 (MDA-MB-231 [2]) of 5.5 µM. It also gave an IC50 (MCF7 [3]) of 4.7 µM.
